According to ChEMBL document CHEMBL3046679, “Design, synthesis, and biological activities of arylmethylamine substituted chlorotriazine and methylthiotriazine compounds” (J Agric Food Chem, 2011):
Activity calls are given as the source filed them. The calls are words filed in the database; no cut-off is given here.

Key:
[1] = tested on: Puccinia triticina; experiment: Fungicidal activity against Puccinia triticina assessed as inhibition of disease development in compound treated leaf pieces at 200 ppm relative to untreated control (wheat-curative); format: functional
Method in brief: (§1)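 Curative wheat leaf-piece test against Puccinia triticina. Leaf pieces inoculated with spores first, then treated with formulated compound at 200, 60 or 20 ppm. Disease scored 3–9 days after inoculation as percent inhibition versus untreated controls. Values are the mean across replicates.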

[2] = tested on: Puccinia triticina; experiment: Fungicidal activity against Puccinia triticina assessed as inhibition of disease development in compound treated leaf pieces at 200 ppm relative to untreated control (wheat-preventative); format: functional
Method in brief: (§2)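 Preventative leaf-piece test on host tissue (tomato, vine, wheat or barley). Formulated compound applied at 200, 60 and 20 ppm before spore inoculation. Disease scored 3–9 days after inoculation, depending on the pathogen, as percent inhibition of disease development versus untreated controls. Values are the mean across replicates.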

[3] = tested on: Blumeria graminis f. sp. tritici; experiment: Fungicidal activity against Blumeria graminis f. sp. tritici assessed as inhibition of disease development in compound treated leaf pieces at 200 ppm relative to untreated control (wheat-preventative); format: functional
[4] = tested on: Plasmopara viticola; experiment: Fungicidal activity against Plasmopara viticola assessed as inhibition of disease development in compound treated leaf pieces at 200 ppm relative to untreated control (grapevine-preventative); format: functional; method in brief: as §2
[5] = tested on: Phytophthora infestans; experiment: Fungicidal activity against Phytophthora infestans assessed as inhibition of disease development in compound treated leaf pieces at 200 ppm relative to untreated control (tomato-preventative); format: functional; method in brief: as §2
[6] = tested on: Uromyces viciae-fabae; experiment: Fungicidal activity against Uromyces viciae-fabae assessed as inhibition of mycelia growth at 100 ppm; format: functional, organism-based
Method in brief: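 Leaf-piece assay on bean at 100 ppm, with compound applied before spore inoculation and two replicates. Each well scored 99 for complete inhibition, 55 for partial and 0 for none; value is the mean score across replicates.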

[7] = tested on: Phytophthora infestans; experiment: Fungicidal activity against Phytophthora infestans assessed as inhibition of mycelia growth at 200 ppm; format: functional, organism-based
[8] = tested on: Fusarium graminearum; experiment: Fungicidal activity against Fusarium graminearum assessed as inhibition of mycelia growth at 2 ppm; format: functional, organism-based
Method in brief: (§3)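 Mycelial growth test in 96-well plates: compound incorporated into artificial growth medium at 2 ppm, two replicates per rate. Each well scored 99 for complete, 55 for partial or 0 for no inhibition. Values are the mean across replicates; azoxystrobin and prochloraz used as positive controls.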

[9] = tested on: Alternaria solani; experiment: Fungicidal activity against Alternaria solani assessed as inhibition of mycelia growth at 2 ppm; format: functional, organism-based; method in brief: as §3
[10] = tested on: Pythium dissimile; experiment: Fungicidal activity against Pythium dissimile assessed as inhibition of mycelia growth at 2 ppm; format: functional, organism-based; method in brief: as §3
[11] = tested on: Echinochloa crus-galli; experiment: Herbicidal activity against Echinochloa crus-galli (barnyard grass) at 1.5 kg/ha postemergence treatment measured after 10 days by glasshouse test; format: functional; settings: post-emergence, 240 h
Method in brief: (§4)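 Glasshouse pre/postemergence test, each treatment in triplicate. Above-ground fresh weight measured 10 days after treatment. Result expressed as percent inhibition versus control, from 0 (no control) to 100 (complete control); glyphosate used as positive control.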

[12] = tested on: Brassica napus; experiment: Herbicidal activity against Brassica napus (oilseed rape) at 1.5 kg/ha postemergence treatment measured after 10 days by glasshouse test; format: functional; settings: post-emergence, 240 h; method in brief: as §4
[13] = tested on: Echinochloa crus-galli; experiment: Herbicidal activity against Echinochloa crus-galli (barnyard grass) at 1.5 kg/ha preemergence treatment measured after 10 days by glasshouse test; format: functional; settings: pre-emergence, 240 h; method in brief: as §4
[14] = tested on: Brassica napus; experiment: Herbicidal activity against Brassica napus (oilseed rape) at 1.5 kg/ha preemergence treatment measured after 10 days by glasshouse test; format: functional; settings: pre-emergence, 240 h; method in brief: as §4
[15] = tested on: Alternaria solani; experiment: Fungicidal activity against Alternaria solani assessed as inhibition of disease development in compound treated leaf pieces at 20 ppm relative to untreated control (tomato-preventative); format: functional; method in brief: as §2
[16] = tested on: Pyrenophora teres; experiment: Fungicidal activity against Pyrenophora teres assessed as inhibition of disease development in compound treated leaf pieces at 20 ppm relative to untreated control (barley-preventative); format: functional; method in brief: as §2
[17] = tested on: Parastagonospora nodorum; experiment: Fungicidal activity against Phaeosphaeria nodorum assessed as inhibition of disease development in compound treated leaf pieces at 20 ppm relative to untreated control (wheat preventative); format: functional; method in brief: as §2
[18] = tested on: Puccinia triticina; experiment: Fungicidal activity against Puccinia triticina assessed as inhibition of disease development in compound treated leaf pieces at 20 ppm relative to untreated control (wheat-curative); format: functional; method in brief: as §1
[19] = tested on: Puccinia triticina; experiment: Fungicidal activity against Puccinia triticina assessed as inhibition of disease development in compound treated leaf pieces at 20 ppm relative to untreated control (wheat-preventative); format: functional; method in brief: as §2
[20] = tested on: Blumeria graminis f. sp. tritici; experiment: Fungicidal activity against Blumeria graminis f. sp. tritici assessed as inhibition of disease development in compound treated leaf pieces at 20 ppm relative to untreated control (wheat-preventative); format: functional
[21] = tested on: Plasmopara viticola; experiment: Fungicidal activity against Plasmopara viticola assessed as inhibition of disease development in compound treated leaf pieces at 20 ppm relative to untreated control (grapevine-preventative); format: functional; method in brief: as §2
[22] = tested on: Phytophthora infestans; experiment: Fungicidal activity against Phytophthora infestans assessed as inhibition of disease development in compound treated leaf pieces at 20 ppm relative to untreated control (tomato-preventative); format: functional; method in brief: as §2
[23] = tested on: Alternaria solani; experiment: Fungicidal activity against Alternaria solani assessed as inhibition of disease development in compound treated leaf pieces at 60 ppm relative to untreated control (tomato-preventative); format: functional; method in brief: as §2
[24] = tested on: Pyrenophora teres; experiment: Fungicidal activity against Pyrenophora teres assessed as inhibition of disease development in compound treated leaf pieces at 60 ppm relative to untreated control (barley-preventative); format: functional; method in brief: as §2
[25] = tested on: Parastagonospora nodorum; experiment: Fungicidal activity against Phaeosphaeria nodorum assessed as inhibition of disease development in compound treated leaf pieces at 60 ppm relative to untreated control (wheat preventative); format: functional; method in brief: as §2
[26] = tested on: Puccinia triticina; experiment: Fungicidal activity against Puccinia triticina assessed as inhibition of disease development in compound treated leaf pieces at 60 ppm relative to untreated control (wheat-curative); format: functional; method in brief: as §1
[27] = tested on: Puccinia triticina; experiment: Fungicidal activity against Puccinia triticina assessed as inhibition of disease development in compound treated leaf pieces at 60 ppm relative to untreated control (wheat-preventative); format: functional; method in brief: as §2
[28] = tested on: Blumeria graminis f. sp. tritici; experiment: Fungicidal activity against Blumeria graminis f. sp. tritici assessed as inhibition of disease development in compound treated leaf pieces at 60 ppm relative to untreated control (wheat-preventative); format: functional
[29] = tested on: Plasmopara viticola; experiment: Fungicidal activity against Plasmopara viticola assessed as inhibition of disease development in compound treated leaf pieces at 60 ppm relative to untreated control (grapevine-preventative); format: functional; method in brief: as §2
[30] = tested on: Phytophthora infestans; experiment: Fungicidal activity against Phytophthora infestans assessed as inhibition of disease development in compound treated leaf pieces at 60 ppm relative to untreated control (tomato-preventative); format: functional; method in brief: as §2
[31] = tested on: Alternaria solani; experiment: Fungicidal activity against Alternaria solani assessed as inhibition of disease development in compound treated leaf pieces at 200 ppm relative to untreated control (tomato-preventative); format: functional; method in brief: as §2
[32] = tested on: Pyrenophora teres; experiment: Fungicidal activity against Pyrenophora teres assessed as inhibition of disease development in compound treated leaf pieces at 200 ppm relative to untreated control (barley-preventative); format: functional; method in brief: as §2
[33] = tested on: Triticum aestivum; experiment: Phytotoxicity against Triticum aestivum (wheat) plant at 200 ppm; format: organism-based; settings: in vivo
[34] = tested on: Heliothis virescens; experiment: Insecticidal activity against Lepidoptera Heliothis virescens (tobacco budworm) assessed as mortality at 1000 ppm by leaf-disk assay; format: functional, organism-based
Method in brief: (§5)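 Leaf-disk assay at 1000 ppm, three replicates. Plates kept 5–9 days in controlled-environment cabinets. Mortality judged against untreated wells: 99 for significant mortality, 0 otherwise. Values are the mean of three; thiamethoxam and indoxacarb used as positive controls.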

[35] = tested on: Aphididae; experiment: Insecticidal activity against Aphididae (aphids) assessed as mortality at 1000 ppm by leaf-disk assay; format: functional, organism-based; method in brief: as §5

CSc1nc(NCc2cc(-c3ccccc3)no2)nc(NC(C)C)n1
inhibition at 200 ppm [1]: 100%
inhibition at 200 ppm [2]: 100%
inhibition at 200 ppm [3]: 70%
inhibition at 200 ppm [4]: 0%
inhibition at 200 ppm [5]: 0%
inhibition [6]: Active
inhibition [7]: inactive
inhibition [8]: inactive
inhibition [9]: inactive
inhibition [10]: inactive
inhibition at 1500 g/ha [11]: 14.3%
inhibition at 1500 g/ha [12]: 100%
inhibition at 1500 g/ha [13]: 37.6%
inhibition at 1500 g/ha [14]: 33.1%
inhibition at 20 ppm [15]: 0%
inhibition at 20 ppm [16]: 0%
inhibition at 20 ppm [17]: 0%
inhibition at 20 ppm [18]: 70%
inhibition at 20 ppm [19]: 0%
inhibition at 20 ppm [20]: 0%
inhibition at 20 ppm [21]: 0%
inhibition at 20 ppm [22]: 0%
inhibition at 60 ppm [23]: 0%
inhibition at 60 ppm [24]: 0%
inhibition at 60 ppm [25]: 70%
inhibition at 60 ppm [26]: 100%
inhibition at 60 ppm [27]: 70%
inhibition at 60 ppm [28]: 70%
inhibition at 60 ppm [29]: 0%
inhibition at 60 ppm [30]: 0%
inhibition at 200 ppm [31]: 0%
inhibition at 200 ppm [32]: 0%
Activity [33]: Toxic
mortality [34]: inactive
mortality [35]: inactive
